Where a chain is given by its changes, count along the chain named. One block for each molecule: values may come before it. No end group written: not given here. Me2 = α-N-dimethylated N-terminal residue
Key:
human NRMT1 [1] = biological target: T1, human NRMT1 (Homo sapiens, UniProt Q9BV86); assay: MALDI-TOF MS-based methylation assay of native and mutant CENP-A; format: biochemical; details: 5 h incubation, CENP-A (1-9) peptides
T1 sequence (Q9BV86 1-223): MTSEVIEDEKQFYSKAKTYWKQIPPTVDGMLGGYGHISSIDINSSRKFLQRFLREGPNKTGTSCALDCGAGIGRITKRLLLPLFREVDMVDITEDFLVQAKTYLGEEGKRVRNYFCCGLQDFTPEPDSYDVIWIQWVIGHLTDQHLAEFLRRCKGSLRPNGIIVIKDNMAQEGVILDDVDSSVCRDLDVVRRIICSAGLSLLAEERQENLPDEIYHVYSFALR
In short: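 Recombinant His-tagged human NRMT1, expressed in E. coli and purified, incubated 5 h with native or mutant CENP-A peptides. Methylated products detected by MALDI-TOF mass spectrometry. Abundance of each methylation state scored semi-quantitatively (full or half abundance levels); products not detected are recorded as ND.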

human NRMT1 [2] = biological target: T1, human NRMT1; assay: Thermofluor shift assay; format: binding; details: CENP-A (1-9) peptides, 360 μM; 1 mg/mL NRMT1, 180 μM SAH, pH 8.0
human NRMT1 [3] = biological target: T1, human NRMT1; assay: Histone peptide methylation profiling by NRMT1; format: biochemical; details: nine-residue N-terminal histone peptides; MALDI-TOF MS
In short: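 Wild-type human NRMT1, produced recombinantly in E. coli and purified as a His-tagged protein, incubated with native or mutant peptide substrates for 5 h. Methylated products detected by MALDI-TOF MS and scored semi-quantitatively by relative abundance of each methylation state (full or half abundance), with not-detected products recorded as ND.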

human NRMT1 [4] = biological target: T1, human NRMT1; details: ref Okada et al. 2007; Tooley et al. 2010; Bailey et al. 2013; cited from earlier work
human NRMT1 (human) = human NRMT1 (human) (UniProt Q9BV86); assay: thermofluor shift assay
human NRMT1 [5] = biological target: T2, human NRMT1 (human, UniProt Q9BV86 1-223); assay: thermofluor shift assay
T2 sequence (looked up): T1 sequence (Q9BV86 1-223)

human NRMT1 [6] = biological target: T2, human NRMT1; assay: ITC
human NRMT1 D180N = biological target: T3, human NRMT1 D180N (human, UniProt Q9BV86 1-223, D180N); assay: cell-based or functional assay
T3 sequence: T1 sequence (Q9BV86 1-223) with D180N

Molecule: myosin light chain 3: reported NRMT1 substrate protein
reported NRMT1 substrate, in words (human NRMT1 [4]): reported NRMT1 substrates

B1: kelch-like protein 31: reported NRMT1 substrate protein (protein, UniProt Q9H511 2-634, looked up)
Kelch-like protein 31: APKKKIVKKNKGDINEMTIIVEDSPLNKLNALNGLLEGGNGLSCISSELTDASYGPNLLEGLSKMRQENFLCDLVIGTKTKSFDVHKSVMASCSEYFYNILKKDPSIQRVDLNDISPLGLATVIAYAYTGKLTLSLYTIGSIISAAVYLQIHTLVKMCSDFLIREMSVENCMYVVNIAETYSLKNAKAAAQKFIRDNFLEFAESDQFMKLTFEQINELLIDDDLQLPSEIVAFQIAMKWLEFDQKRVKYAADLLSNIRFGTISAQDLVNYVQSVPRMMQDADCHRLLVDAMNYHLLPYHQNTLQSRRTRIRGGCRVLVTVGGRPGLTEKSLSRDILYRDPENGWSKLTEMPAKSFNQCVAVMDGFLYVAGGEDQNDARNQAKHAVSNFCRYDPRFNTWIHLASMNQKRTHFSLSVFNGLVYAAGGRNAEGSLASLECYVPSTNQWQPKTPLEVARCCHASAVADGRVLVTGGYIANAYSRSVCAYDPASDSWQELPNLSTPRGWHCAVTLSDRVYVMGGSQLGPRGERVDVLTVECYSPATGQWSYAAPLQVGVSTAGVSALHGRAYLVGGWNEGEKKYKKCIQCFSPELNEWTEDDELPEATVGVSCCTLSMPNNVTRESRASSVSSVPVSI
reported NRMT1 substrate, in words (human NRMT1 [4]): reported NRMT1 substrates

B2: myosin light chain 2: reported NRMT1 substrate protein (protein, UniProt P10916 2-166, looked up)
Myosin regulatory light chain …: APKKAKKRAGGANSNVFSMFEQTQIQEFKEAFTIMDQNRDGFIDKNDLRDTFAALGRVNVKNEEIDEMIKEAPGPINFTVFLTMFGEKLKGADPEETILNAFKVFDPEGKGVLKADYVREMLTTQAERFSKEEVDQMFAAFPPDVTGNLDYKNLVHIITHGEEKD
reported NRMT1 substrate, in words (human NRMT1 [4]): reported NRMT1 substrates

B3: retinoblastoma protein: reported NRMT1 substrate protein (protein, UniProt P06400 2-928, looked up)
Retinoblastoma-associated …: PPKTPRKTAATAAAAAAEPPAPPPPPPPEEDPEQDSGPEDLPLVRLEFEETEEPDFTALCQKLKIPDHVRERAWLTWEKVSSVDGVLGGYIQKKKELWGICIFIAAVDLDEMSFTFTELQKNIEISVHKFFNLLKEIDTSTKVDNAMSRLLKKYDVLFALFSKLERTCELIYLTQPSSSISTEINSALVLKVSWITFLLAKGEVLQMEDDLVISFQLMLCVLDYFIKLSPPMLLKEPYKTAVIPINGSPRTPRRGQNRSARIAKQLENDTRIIEVLCKEHECNIDEVKNVYFKNFIPFMNSLGLVTSNGLPEVENLSKRYEEIYLKNKDLDARLFLDHDKTLQTDSIDSFETQRTPRKSNLDEEVNVIPPHTPVRTVMNTIQQLMMILNSASDQPSENLISYFNNCTVNPKESILKRVKDIGYIFKEKFAKAVGQGCVEIGSQRYKLGVRLYYRVMESMLKSEEERLSIQNFSKLLNDNIFHMSLLACALEVVMATYSRSTSQNLDSGTDLSFPWILNVLNLKAFDFYKVIESFIKAEGNLTREMIKHLERCEHRIMESLAWLSDSPLFDLIKQSKDREGPTDHLESACPLNLPLQNNHTAADMYLSPVRSPKKKGSTTRVNSTANAETQATSAFQTQKPLKSTSLSLFYKKVYRLAYLRLNTLCERLLSEHPELEHIIWTLFQHTLQNEYELMRDRHLDQIMMCSMYGICKVKNIDLKFKIIVTAYKDLPHAVQETFKRVLIKEEEYDSIIVFYNSVFMQRLKTNILQYASTRPPTLSPIPHIPRSPYKFPSSPLRIPGGNIYISPLKSPYKISEGLPTPTKMTPRSRILVSIGESFGTSEKFQKINQMVCNSDRVLKRSAEGSNPPKPLKKLRFDIEGSDEADGSKHLPGESKFQQKLAEMTSTRTRMQKQKMNDSMDTSNKEEK
reported NRMT1 substrate, in words (human NRMT1 [4]): reported NRMT1 substrates

B4: regulator of chromosome condensation 1 (RCC1): reported NRMT1 substrate protein (protein, UniProt P18754 2-421, looked up)
Regulator of chromosome …: SPKRIAKRRSPPADAIPKSKKVKVSHRSHSTEPGLVLTLGQGDVGQLGLGENVMERKKPALVSIPEDVVQAEAGGMHTVCLSKSGQVYSFGCNDEGALGRDTSVEGSEMVPGKVELQEKVVQVSAGDSHTAALTDDGRVFLWGSFRDNNGVIGLLEPMKKSMVPVQVQLDVPVVKVASGNDHLVMLTADGDLYTLGCGEQGQLGRVPELFANRGGRQGLERLLVPKCVMLKSRGSRGHVRFQDAFCGAYFTFAISHEGHVYGFGLSNYHQLGTPGTESCFIPQNLTSFKNSTKSWVGFSGGQHHTVCMDSEGKAYSLGRAEYGRLGLGEGAEEKSIPTLISRLPAVSSVACGASVGYAVTKDGRVFAWGMGTNYQLGTGQDEDAWSPVEMMGKQLENRVVLSVSSGGQHTVLLVKDKEQS
reported NRMT1 substrate, in words (human NRMT1 [4]): reported NRMT1 substrates

B5: CENP-B: reported NRMT1 substrate protein (protein, UniProt P07199 2-599, looked up)
Major centromere autoantigen B: GPKRRQLTFREKSRIIQEVEENPDLRKGEIARRFNIPPSTLSTILKNKRAILASERKYGVASTCRKTNKLSPYDKLEGLLIAWFQQIRAAGLPVKGIILKEKALRIAEELGMDDFTASNGWLDRFRRRHGVVSCSGVARARARNAAPRTPAAPASPAAVPSEGSGGSTTGWRAREEQPPSVAEGYASQDVFSATETSLWYDFLPDQAAGLCGGDGRPRQATQRLSVLLCANADGSEKLPPLVAGKSAKPRAGQAGLPCDYTANSKGGVTTQALAKYLKALDTRMAAESRRVLLLAGRLAAQSLDTSGLRHVQLAFFPPGTVHPLERGVVQQVKGHYRQAMLLKAMAALEGQDPSGLQLGLTEALHFVAAAWQAVEPSDIAACFREAGFGGGPNATITTSLKSEGEEEEEEEEEEEEEEGEGEEEEEEGEEEEEEGGEGEELGEEEEVEEEGDVDSDEEEEEDEESSSEGLEAEDWAQGVVEAGGSFGAYGAQEEAQCPTLHFLEGGEDSDSDSEEEDDEEEDDEDEDDDDDEEDGDEVPVPSFGEAMAYFAMVKRYLTSFPIDDRVQSHILHLEHDLVHVTRKNHARQAGVRGLGHQS
reported NRMT1 substrate, in words (human NRMT1 [4]): reported NRMT1 substrates

Now from value to molecule, other results behind:

methylation capacity / state preference, in words (human NRMT1 [1]): full state
Tm increase (stabilization) compared with NRMT1-SAH binary complex (human NRMT1 [2]): 1.5 °C
Molecule: (G1A)PRRRSRKP

methylation capacity / state preference, in words (human NRMT1 [1]): full state
Tm increase (stabilization) compared with NRMT1-SAH binary complex (human NRMT1 [2]): 5.5 °C
Molecule: (G1P)PRRRSRKP

Tm increase (stabilization) compared with NRMT1-SAH binary complex (human NRMT1 [2]): 3 °C
Molecule: (G1S)PRRRSRKP
methylation capacity / state preference, in words (human NRMT1 [1]): α-N-monomethylation being the major product form

methylation by NRMT1, in words (human NRMT1 [3]): dimethylation
Molecule: PPKTSGKAA [DmH2B (fruit fly)]

Tm of the NRMT1–CENP-A complex (human NRMT1 (human)): 49 °C
Molecule: α-N-monomethylated CENP-A peptide

Tm of the NRMT1–CENP-A complex (human NRMT1 (human)): 50 °C
Molecule: α-N-trimethylated CENP-A peptide

Kd (human NRMT1 [6]): 390 nM
dH (human NRMT1 [6]): -11.8 kcal/mol
Molecule: Me2-GPRRRSRKP [α-N-dimethylated CENP-A (1–9) peptide]
Tm of the NRMT1–CENP-A complex (human NRMT1 [5]): 52.5 °C

in vitro methylation assay of CENP-A, drop of activity against wild-type enzyme (human NRMT1 D180N): ~4 fold
Molecule: GPRRRSRKP [CENP-A (1–9) peptide, unmodified]

— article PMC4691888 (Genes & Development, 2015)
